Measured values: PMC4547841 (Bioorganic & medicinal chemistry letters, 2013)

What was measured:
hsp90 [1] = test: hsp90 protein level in HeLa cell lysate, western blot; type: cell-based; details: 17-AAG 100 nM and 1 μM, normalized to GAPDH and DMSO control, n≥3
Outline: (§1)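 HeLa cells treated with test compounds at two concentrations each (100nM and 1μM, or 5μM and 50μM). Cell lysates analysed by western blot. Bands quantitated by densitometry, normalized to GAPDH and to DMSO control. n≥3, mean±SEM.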

HeLa cells = details: assay not described; HeLa treated at IC50 and ten-fold over IC50; ref [36]; cited from earlier work
FKBP51 = FKBP51 protein level in HeLa cell lysate, western blot; type: cell-based; details: n≥3
Outline: as §1

FKBP52 = FKBP52 protein level in HeLa cell lysate, western blot; type: cell-based; details: n≥3
Outline: as §1

heat shock response = test: Heat shock response; type: cell-based; details: HeLa; 17-AAG 100 nM and 1 μM, CA1 and SM145 5 μM and 50 μM; hsp70, hsp90, HSF1 levels
HSF1 = HSF1 protein level in HeLa cell lysate, western blot; type: cell-based; details: 17-AAG 100 nM and 1 μM, normalized to GAPDH and DMSO control, n≥3
Outline: as §1

hsp90 [2] = test: Luciferase refolding assays; type: biochemical; details: 17-AAG 1 μM, SM145 50 μM (Figure 3); CA1 in Supplemental Figure S3
Outline: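 Refolding of heat-denatured firefly luciferase, read as luciferase activity over time up to 2 h, in two systems: rabbit reticulocyte lysate, and a pure protein system with 1μM hsp70, 0.2μM hsp40, 0.1μM HOP and 0.5μM hsp90. Test compounds at 1μM or 50μM. n=3, mean±SEM.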

hsp90 and FKBP51 = test: TPR co-chaperone and hsp90 binding assay, FKBP51
Outline: (§2)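 Binding of each TPR co-chaperone (Unc45, CHIP, TOM70, HOP, Cyp40, FKBP52, FKBP51) to hsp90 measured with increasing test compound, 0–5μM or 0–10μM depending on compound.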

hsp70 = hsp70 protein level in HeLa cell lysate, western blot; type: cell-based; details: normalized to GAPDH and DMSO control, n≥3
Outline: as §1

[3] = test system: glucocorticoid receptor (GR); test: Glucocorticoid receptor; type: cell-based; details: HeLa; 17-AAG 100 nM and 1 μM; n≥3
Outline: as §1

hsp90 and TOM70 = test: TPR co-chaperone and hsp90 binding assay, TOM70
Outline: as §2

hsp90 and Cyp40 = test: TPR co-chaperone and hsp90 binding assay, Cyp40; details: CA1 at 10 μM
Outline: as §2

hsp90 and FKBP52 = test: TPR co-chaperone and hsp90 binding assay, FKBP52; details: CA1 0–10 μM; some Figure 5 data marked * previously published, ref [31]
hsp90 and HOP = test: TPR co-chaperone and hsp90 binding assay, HOP; details: CA1 0–10 μM; some Figure 5 data marked * previously published, ref [31]
hsp90 and CHIP = test: TPR co-chaperone and hsp90 binding assay, CHIP; details: CA1 at 10 μM
Outline: as §2

hsp90 and Unc45 = test: TPR co-chaperone and hsp90 binding assay, Unc45; details: CA1 0–10 μM
Outline: as §2

hsp90 and immunophilins = details: millimolar concentration; ref [28]; cited from earlier work
[4] = 17-AAG 100 nM and 1 μM, normalized to GAPDH, compared to DMSO

C=CCNC1=C2C[C@@H](C)C[C@H](OC)[C@H](O)[C@@H](C)/C=C(\C)[C@H](OC(N)=O)[C@@H](OC)/C=C\C=C(/C)C(=O)NC(=CC1=O)C2=O [17-AAG]
hsp90 protein level, fold increase (hsp90 [1]): ~3 fold
IC50 (HeLa cells): ~100 nM
FKBP51 protein level, fold increase (FKBP51; [4]): ~ 2 fold
FKBP52 protein level, fold increase (FKBP52; [4]): ~ 4 fold
heat shock response triggered (heat shock response): triggering the heat shock response
HSF1 protein level, fold increase (HSF1): ~4 fold
luciferase activity over time (hsp90 [2]): reduce the luciferase activity over time
inhibition of FKBP51 binding to hsp90 (hsp90 and FKBP51; 17-AAG at 5 μM): only partially inhibits
hsp70 protein level, fold increase (hsp70; 17-AAG 100 nM and 1 μM): ~ 2.5 fold
GR protein level [3]: no change
inhibition of TOM70 binding to hsp90 (hsp90 and TOM70; 17-AAG at 5 μM): only partially inhibits

CO[C@H]1[C@H](OC(=O)c2ccc(C)[nH]2)[C@H](O)[C@@H](Oc2ccc3c(O)c(NC(=O)c4c[nH]c(C(=O)Nc5c(O)c6ccc(O[C@H]7OC(C)(C)[C@@H](OC)[C@H](OC(=O)c8ccc(C)[nH]8)[C@@H]7O)c(C)c6oc5=O)c4C)c(=O)oc3c2C)OC1(C)C [CA1, coumermycin A1]
inhibition of Cyp40 binding to hsp90 (hsp90 and Cyp40): inhibiting
FKBP51 protein level (FKBP51; CA1 5 μM and 50 μM): little change
FKBP52 protein level (FKBP52; CA1 at high concentrations, relative to control): slightly decreases
heat shock response triggered (heat shock response): the HSR was not triggered
effect on binding between hsp90 and FKBP52 (hsp90 and FKBP52): no impact
effect on binding between hsp90 and HOP (hsp90 and HOP): no impact
inhibition of CHIP binding to hsp90 (hsp90 and CHIP): inhibiting
effect on binding between hsp90 and Unc45 (hsp90 and Unc45): no impact
luciferase activity over time (hsp90 [2]): reduce the luciferase activity over time
effect on binding between hsp90 and FKBP51 (hsp90 and FKBP51; CA1 0–10 μM): no impact
hsp70 protein level (hsp70; 5 μM and 50 μM): maintenance of hsp70 protein levels
inhibition of TOM70 binding to hsp90 (hsp90 and TOM70; CA1 at 10 μM): inhibiting

CO[C@@H]1[C@@H](OC(N)=O)[C@@H](O)[C@H](Oc2ccc3c(O)c(NC(=O)c4ccc(O)c(CC=C(C)C)c4)c(=O)oc3c2C)OC1(C)C [novabiocin]
disruption of immunophilins from binding to hsp90 (hsp90 and immunophilins): disrupts immunophilins from binding to hsp90
